Data on 15 molecules can be found in ChEMBL document CHEMBL1122089, “Synthesis and biological activity of some very hydrophobic superagonist analogues of luteinizing hormone-releasing hormone” (1982).

The species entered for assay [1] is Rattus norvegicus. Kind of assay: Suppression of estrus cyclicity in rat. Format: functional. Put shortly: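 Adult female Sprague-Dawley rats (~160 g), groups of 10, 14:10 light/dark, food and water ad libitum. Compound in 0.1% BSA-saline vehicle given sc twice daily (0800, 1630 h), 0.1 or 0.2 mL/injection, 14 consecutive days; at least four doses at 2-fold dilutions; vehicle and positive controls. Daily vaginal lavage; percent of rats in persistent diestrus from day 4 plotted against log dose; ED50 in µg/injection.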

The species named for assay [2] is Rattus norvegicus. Kind of assay: Suppression of estrus cyclicity in rat relative to [D-Trp6, ProNHEt9]. The format is functional.

`CCNC(=O)[C@@H]1CCCN1C(=O)[C@H](CCCN=C(N)N)NC(=O)[C@H](CC(C)C)N(C)C(=O)[C@@H](Cc1ccc2ccccc2c1)NC(=O)[C@H](Cc1ccc(O)cc1)NC(=O)[C@H](CO)NC(=O)[C@H](Cc1c[nH]c2ccccc12)NC(=O)[C@H](Cc1c[nH]cn1)NC(=O)[C@@H]1CCC(=O)N1`: the ED50 in assay [1] worked out at 0.12 µg. In assay [2], this molecule showed a Potency of 1.8.

Consider `CCNC(=O)[C@@H]1CCCN1C(=O)[C@H](CCCN=C(N)N)NC(=O)[C@H](CC(C)C)NC(=O)[C@@H](Cc1c[nH]c2ccccc12)NC(=O)[C@H](Cc1ccc(O)cc1)NC(=O)[C@H](CO)NC(=O)[C@H](Cc1c[nH]c2ccccc12)NC(=O)[C@H](Cc1c[nH]cn1)NC(=O)[C@@H]1CCC(=O)N1`, for which the ED50 in assay [1] is 0.14 µg. In addition, the Potency in assay [2] was determined as 1.

In the case of `Cc1cc(C)c(C[C@@H](NC(=O)[C@H](Cc2ccc(O)cc2)NC(=O)[C@H](CO)NC(=O)[C@H](Cc2c[nH]c3ccccc23)NC(=O)[C@H](Cc2c[nH]cn2)NC(=O)[C@@H]2CCC(=O)N2)C(=O)N[C@@H](CC(C)C)C(=O)N[C@@H](CCCN=C(N)N)C(=O)N2CCC[C@H]2C(=O)NCC(N)=O)c(C)c1`, the ED50 in assay [1] stood at 0.07 µg. This molecule also came in with a Potency in assay [2] of 2.

Molecule `CC(C)C[C@H](NC(=O)[C@@H](Cc1ccc2ccccc2c1Br)NC(=O)[C@H](Cc1ccc(O)cc1)NC(=O)[C@H](CO)NC(=O)[C@H](Cc1c[nH]c2ccccc12)NC(=O)[C@H](Cc1c[nH]cn1)NC(=O)[C@@H]1CCC(=O)N1)C(=O)N[C@@H](CCCN=C(N)N)C(=O)N1CCC[C@H]1C(=O)NCC(N)=O` gave an ED50 in assay [1] of 0.15 µg. Besides, the Potency in assay [2] was determined as 1.

In assay [1], `CCNC(=O)[C@@H]1CCCN1C(=O)[C@H](CCCN=C(N)N)NC(=O)[C@H](CC(C)C)NC(=O)[C@@H](Cc1ccc2ccccc2c1)NC(=O)[C@H](Cc1ccc(O)cc1)NC(=O)[C@H](CO)NC(=O)[C@H](Cc1cccc2ccccc12)NC(=O)[C@H](Cc1c[nH]cn1)NC(=O)[C@@H]1CCC(=O)N1` yielded an ED50 of 0.16 µg. The molecule further displayed a Potency in assay [2] of 0.9.

The molecule `CC(C)C[C@H](NC(=O)[C@@H](Cc1c(F)c(F)c(F)c(F)c1F)NC(=O)[C@H](Cc1ccc(O)cc1)NC(=O)[C@H](CO)NC(=O)[C@H](Cc1c[nH]c2ccccc12)NC(=O)[C@H](Cc1c[nH]cn1)NC(=O)[C@@H]1CCC(=O)N1)C(=O)N[C@@H](CCCN=C(N)N)C(=O)N1CCC[C@H]1C(=O)NCC(N)=O` returned an ED50 in assay [1] of 0.12 µg. In assay [2], this molecule returned a Potency of 1.2.

In the case of `CC(C)C[C@H](NC(=O)[C@@H](Cc1ccc(C(F)(F)F)cc1)NC(=O)[C@H](Cc1ccc(O)cc1)NC(=O)[C@H](CO)NC(=O)[C@H](Cc1c[nH]c2ccccc12)NC(=O)[C@H](Cc1c[nH]cn1)NC(=O)[C@@H]1CCC(=O)N1)C(=O)N[C@@H](CCCN=C(N)N)C(=O)N1CCC[C@H]1C(=O)NCC(N)=O`, the ED50 in assay [1] was 0.11 µg. In addition, the Potency in assay [2] is on record as 1.4.

For `CC(C)C[C@H](NC(=O)[C@@H](Cc1ccc2ccccc2c1)NC(=O)[C@H](Cc1ccc(O)cc1)NC(=O)[C@H](CO)NC(=O)[C@H](Cc1c[nH]c2ccccc12)NC(=O)[C@H](Cc1c[nH]cn1)NC(=O)[C@@H]1CCC(=O)N1)C(=O)N[C@@H](CCCN=C(N)N)C(=O)N1CCC[C@H]1C(=O)NCC(N)=O`, in assay [1], the ED50 worked out at 0.07 µg. Besides, the Potency in assay [2] is on record as 1.9.

`CC(C)C[C@H](NC(=O)[C@@H](Cc1ccc(-c2ccccc2)cc1)NC(=O)[C@H](Cc1ccc(O)cc1)NC(=O)[C@H](CO)NC(=O)[C@H](Cc1c[nH]c2ccccc12)NC(=O)[C@H](Cc1c[nH]cn1)NC(=O)[C@@H]1CCC(=O)N1)C(=O)N[C@@H](CCCN=C(N)N)C(=O)N1CCC[C@H]1C(=O)NCC(N)=O`: the Potency in assay [2] is 1.4.

For `CC(C)C[C@H](NC(=O)[C@@H](Cc1c2ccccc2cc2ccccc12)NC(=O)[C@H](Cc1ccc(O)cc1)NC(=O)[C@H](CO)NC(=O)[C@H](Cc1c[nH]c2ccccc12)NC(=O)[C@H](Cc1c[nH]cn1)NC(=O)[C@@H]1CCC(=O)N1)C(=O)N[C@@H](CCCN=C(N)N)C(=O)N1CCC[C@H]1C(=O)NCC(N)=O`, in assay [1], the ED50 was 0.27 µg. Further, in assay [2], the Potency is reported as 0.5.

The molecule `CCNC(=O)[C@@H]1CCCN1C(=O)[C@H](CCCN=C(N)N)NC(=O)[C@H](CC(C)C)NC(=O)[C@@H](Cc1ccc2ccccc2c1)NC(=O)[C@H](Cc1ccc(O)cc1)NC(=O)[C@H](CO)NC(=O)[C@H](Cc1c[nH]c2ccccc12)NC(=O)[C@H](Cc1c[nH]cn1)NC(=O)[C@@H]1CCC(=O)N1` yielded an ED50 in assay [1] of 0.22 µg. Moreover, in assay [2], the Potency stood at 0.9.

With `COc1cc(C[C@@H](NC(=O)[C@H](Cc2ccc(O)cc2)NC(=O)[C@H](CO)NC(=O)[C@H](Cc2c[nH]c3ccccc23)NC(=O)[C@H](Cc2c[nH]cn2)NC(=O)[C@@H]2CCC(=O)N2)C(=O)N[C@@H](CC(C)C)C(=O)N[C@@H](CCCN=C(N)N)C(=O)N2CCC[C@H]2C(=O)NCC(N)=O)cc(OC)c1OC`, the ED50 in assay [1] was determined as 0.09 µg. For the same molecule, the Potency in assay [2] is on record as 1.4.

In the case of `CCNC(=O)[C@@H]1CCCN1C(=O)[C@H](CCCN=C(N)N)NC(=O)[C@H](CC(C)C)NC(=O)[C@@H](CC(c1ccccc1)c1ccccc1)NC(=O)[C@H](Cc1ccc(O)cc1)NC(=O)[C@H](CO)NC(=O)[C@H](Cc1c[nH]c2ccccc12)NC(=O)[C@H](Cc1c[nH]cn1)NC(=O)[C@@H]1CCC(=O)N1`, the ED50 in assay [1] was 0.11 µg. The Potency in assay [2] was 0.9.

Regarding `CC(C)C[C@H](NC(=O)[C@@H](CC1CCCCC1)NC(=O)[C@H](Cc1ccc(O)cc1)NC(=O)[C@H](CO)NC(=O)[C@H](Cc1c[nH]c2ccccc12)NC(=O)[C@H](Cc1c[nH]cn1)NC(=O)[C@@H]1CCC(=O)N1)C(=O)N[C@@H](CCCN=C(N)N)C(=O)N1CCC[C@H]1C(=O)NCC(N)=O`, in assay [1], the ED50 turned out to be 0.3 µg. The molecule further had a Potency in assay [2] of 0.5.

For the molecule `Cc1cc(C)c(C[C@@H](NC(=O)[C@H](Cc2ccc(O)cc2)NC(=O)[C@H](CO)NC(=O)[C@H](Cc2c[nH]c3ccccc23)NC(=O)[C@H](Cc2c[nH]cn2)NC(=O)[C@@H]2CCC(=O)N2)C(=O)N(C)[C@@H](CC(C)C)C(=O)N[C@@H](CCCN=C(N)N)C(=O)N2CCC[C@H]2C(=O)NCC(N)=O)c(C)c1`, in assay [2], the Potency was 1.1.
